ChEMBL document CHEMBL1138297, “Design, synthesis, and multivariate quantitative structure-activity relationship of salicylanilides--potent inhibitors of type III secretion in Yersinia” (J Med Chem, 2007)
Calls of active or inactive are those of the source. No cut-off for these calls is given here.

Key:
[1] = system: Yersinia pseudotuberculosis; test: Effect on T3S in Yersinia pseudotuberculosis 3 pIB29 assessed as inhibition of light emission at 50 uM by luciferase reporter gene assay
Method in brief: (§1)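 YPIII pIB29 (yopE-luxAB) reporter strain grown overnight at ambient temperature in BHI with 5 mM EGTA and 20 mM MgCl2 to deplete calcium. Culture adjusted to OD600 0.15-0.25 and added to compounds in DMSO (final ≤1%). Incubated 1 h at ambient temperature with shaking, then 2 h at 37 °C. Decanal substrate added and luminescence read at once. Triplicates; repeated on ≥2 occasions.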

[2] = system: Yersinia pseudotuberculosis; test: Effect on T3S in Yersinia pseudotuberculosis 3 pIB29 assessed as inhibition of light emission at 10 uM by luciferase reporter gene assay; method in brief: as §1
[3] = system: Yersinia pseudotuberculosis; test: Effect on T3S in Yersinia pseudotuberculosis 3 pIB29 assessed as inhibition of light emission at 20 uM by luciferase reporter gene assay; method in brief: as §1
[4] = system: Yersinia pseudotuberculosis; test: Effect on T3S in Yersinia pseudotuberculosis 3 pIB29 assessed as inhibition of light emission at 100 uM by luciferase reporter gene assay; method in brief: as §1
[5] = system: Yersinia pseudotuberculosis; test: Effect on T3S in Yersinia pseudotuberculosis 3 pIB29 assessed as inhibition of light emission at 2 uM by luciferase reporter gene assay; method in brief: as §1
[6] = system: Yersinia pseudotuberculosis; test: Effect on T3S in Yersinia pseudotuberculosis 3 pIB29 assessed as inhibition of light emission at 1 uM by luciferase reporter gene assay; method in brief: as §1
[7] = system: Yersinia pseudotuberculosis; test: Effect on T3S in Yersinia pseudotuberculosis 3 pIB29 assessed as inhibition of light emission at 0.5 uM by luciferase reporter gene assay; method in brief: as §1
[8] = system: Yersinia pseudotuberculosis; test: Effect on T3S in Yersinia pseudotuberculosis 3 pIB29 assessed as inhibition of light emission at 5 uM by luciferase reporter gene assay; method in brief: as §1

| Structure (SMILES) | inhibition [1] [%] | inhibition [2] [%] | inhibition [3] [%] | inhibition [4] [%] | inhibition [5] [%] | inhibition [6] [%] | inhibition [7] [%] | inhibition [8] [%] | Activity [2] | Activity [3] | Activity [1] | Activity [4] |
| --- | --- | --- | --- | --- | --- | --- | --- | --- | --- | --- | --- | --- |
| CC(C)(C)c1ccc(NC(=O)c2cc(F)ccc2O)cc1 | 13 | 13 | 12 | 8 | – | – | – | – | – | – | – | – |
| O=C(Nc1ccccc1F)c1cc(Br)cc(Br)c1O | 64 | 14 | 29 | 78 | – | – | – | – | – | – | – | – |
| CC(=O)Oc1cc(C)ccc1C(=O)Nc1ccccc1F | 53 | 0 | 8 | 95 | – | – | – | – | – | – | – | – |
| COc1cc(Cl)c(C)cc1NC(=O)c1cccc(C(C)C)c1O | 19 | 23 | 25 | 5 | – | – | – | – | – | – | – | – |
| O=C(Nc1cc(Cl)ccc1F)c1cc(I)cc(I)c1O | 100 | 53 | 92 | 100 | 6 | 2 | 7 | 19 | – | – | – | – |
| COc1cc(Cl)c(C)cc1NC(=O)c1cc(C)ccc1OC(C)=O | -2 | – | – | – | – | – | – | – | inactive | inactive | – | – |
| Cc1cc(NC(=O)c2cc(Cl)ccc2O)ccc1Cl | 56 | 61 | 85 | 75 | 62 | 50 | 15 | 85 | – | – | – | – |
| CC(=O)Oc1ccc(Br)cc1C(=O)Nc1cc(C(C)(C)C)cc(C(C)(C)C)c1 | 15 | – | – | 0 | – | – | – | – | inactive | inactive | – | – |
| COc1cc(Cl)c(C)cc1NC(=O)c1cc(I)cc(I)c1OC(C)=O | 35 | 11 | 19 | 50 | – | – | – | – | – | – | – | – |
| CC(=O)Oc1c(Cl)cccc1C(=O)Nc1ccc(SC(F)(F)F)cc1 | 98 | 55 | 70 | 100 | 12 | 6 | -1 | 34 | – | – | – | – |
| CC(=O)Oc1c(C(=O)Nc2ccc(SC(F)(F)F)cc2)cc2cc(Br)ccc2c1Br | 4 | 9 | 10 | -3 | – | – | – | – | – | – | – | – |
| Cc1cc(C)cc(NC(=O)c2c(O)c(Cl)cc(Cl)c2Cl)c1 | 46 | 21 | 24 | 52 | – | – | – | – | – | – | – | – |
| CC(=O)Oc1c(Cl)cc(Cl)c(Cl)c1C(=O)Nc1cc(C)cc(C)c1 | 5 | 6 | 6 | 20 | – | – | – | – | – | – | – | – |
| CC(=O)Oc1c(Cl)cc(Cl)c(Cl)c1C(=O)Nc1ccc(F)cc1 | 32 | 19 | 23 | 54 | – | – | – | – | – | – | – | – |
| CCCCCCCc1ccc(NC(=O)c2cc(I)cc(I)c2OC(C)=O)cc1 | 17 | 19 | 19 | 5 | – | – | – | – | – | – | – | – |
| CC(=O)Oc1c(I)cc(I)cc1C(=O)Nc1ccc(Br)cc1 | 94 | 69 | 86 | 95 | 7 | 8 | 11 | 38 | – | – | – | – |
| O=C(Nc1ccc(Cl)cc1)c1cc(F)cc(F)c1 | – | – | – | – | – | – | – | – | inactive | inactive | inactive | inactive |
| O=C(Nc1ccccc1)c1cc(I)cc(I)c1O | 87 | 32 | 51 | 99 | – | – | – | – | – | – | – | – |
| O=C(Nc1ccc(Br)cc1)c1cc(I)cc(I)c1O | 100 | 100 | 100 | 100 | 74 | 64 | 36 | 94 | – | – | – | – |
| Cc1ccc(C(=O)Nc2ccccc2F)c(O)c1 | 35 | 23 | 21 | 34 | – | – | – | – | – | – | – | – |
| CC(=O)Oc1c(I)cc(I)cc1C(=O)Nc1cc(Cl)ccc1F | 89 | 34 | 58 | 95 | 1 | 1 | 6 | 9 | – | – | – | – |
| O=C(Nc1ccc(Cl)cc1)c1ccccc1O | 99 | 14 | 64 | 100 | – | – | – | – | – | – | – | – |
| CC(=O)Oc1c(I)cc(I)cc1C(=O)Nc1ccc(Cl)cc1 | 99 | 76 | 98 | 99 | 17 | 7 | 3 | 54 | – | – | – | – |

| Structure (SMILES) | inhibition [1] [%] | inhibition [2] [%] | inhibition [3] [%] | inhibition [4] [%] | inhibition [5] [%] | inhibition [6] [%] | inhibition [7] [%] | inhibition [8] [%] | Activity [2] | Activity [3] | Activity [1] | Activity [4] |
| --- | --- | --- | --- | --- | --- | --- | --- | --- | --- | --- | --- | --- |
| CC(=O)Oc1c(Cl)cc(Cl)c(Cl)c1C(=O)Nc1ccc(C(C)(C)C)cc1 | 19 | 4 | 7 | 12 | – | – | – | – | – | – | – | – |
| O=C(Nc1ccc(SC(F)(F)F)cc1)c1cc(I)cc(I)c1O | 100 | 83 | 100 | 100 | 39 | 17 | 19 | 75 | – | – | – | – |
| O=C(Nc1ccc(Cl)cc1)c1cc(I)ccc1O | 80 | 91 | 85 | 78 | 90 | 68 | 55 | 91 | – | – | – | – |
| CC(=O)Oc1c(I)cc(I)cc1C(=O)Nc1ccc(F)cc1 | 86 | 60 | 76 | 93 | 15 | 6 | 12 | 31 | – | – | – | – |
| O=C(Nc1ccc(SC(F)(F)F)cc1)c1cc(I)ccc1O | 49 | 57 | 57 | 51 | 53 | 53 | 17 | 55 | – | – | – | – |
| O=C(Nc1ccc(SC(F)(F)F)cc1)c1c(O)c(Cl)cc(Cl)c1Cl | 100 | 58 | 68 | 100 | 18 | 4 | 11 | 54 | – | – | – | – |
| O=C(Nc1ccc(Br)cc1)c1cc(I)ccc1O | 62 | 71 | 67 | 60 | 68 | 49 | 20 | 68 | – | – | – | – |
| O=C(Nc1ccc(F)cc1)c1c(O)c(Cl)cc(Cl)c1Cl | 32 | 19 | 19 | 45 | – | – | – | – | – | – | – | – |
| CC(=O)Oc1c(Cl)cc(Cl)c(Cl)c1C(=O)Nc1ccccc1 | 12 | – | – | 10 | – | – | – | – | inactive | inactive | – | – |
| COc1cc(Cl)c(C)cc1NC(=O)c1cc(I)cc(I)c1O | 57 | 35 | 55 | 67 | – | – | – | – | – | – | – | – |
| CC(=O)Oc1c(I)cc(I)cc1C(=O)Nc1ccccc1 | 75 | 30 | 48 | 94 | – | – | – | – | – | – | – | – |
| CC(=O)Oc1ccccc1C(=O)Nc1ccc(Cl)cc1 | 92 | 23 | 44 | 99 | – | – | – | – | – | – | – | – |
| CCCCCCCc1ccc(NC(=O)c2cc(I)cc(I)c2O)cc1 | 22 | 30 | 27 | 3 | – | – | – | – | – | – | – | – |
| COc1cc(Cl)c(C)cc1NC(=O)c1cc(C)ccc1O | 16 | – | – | -1 | – | – | – | – | inactive | inactive | – | – |
| CC(=O)Oc1c(I)cc(I)cc1C(=O)Nc1ccc(C(C)(C)C)cc1 | 17 | 17 | 20 | 2 | – | – | – | – | – | – | – | – |
| CC(=O)Oc1ccc(F)cc1C(=O)Nc1ccc(C(C)(C)C)cc1 | 22 | 37 | 37 | 22 | – | – | – | – | – | – | – | – |
| CC(C)(C)c1ccc(NC(=O)c2cc(I)cc(I)c2O)cc1 | 41 | 33 | 40 | 42 | – | – | – | – | – | – | – | – |
| COc1cc(Cl)c(C)cc1NC(=O)c1cccc(C(C)C)c1OC(C)=O | 4 | 10 | 8 | -1 | – | – | – | – | – | – | – | – |
| O=C(Nc1ccc(SC(F)(F)F)cc1)c1cc2cc(Br)ccc2c(Br)c1O | 63 | 41 | 55 | 63 | – | – | – | – | – | – | – | – |
| O=C(Nc1ccccc1)c1c(O)c(Cl)cc(Cl)c1Cl | 23 | 22 | 21 | 31 | – | – | – | – | – | – | – | – |
| CC(=O)Oc1c(Br)cc(Br)cc1C(=O)Nc1ccccc1F | 61 | 6 | 15 | 83 | – | – | – | – | – | – | – | – |
| CC(C)(C)c1cc(NC(=O)c2cc(Br)ccc2O)cc(C(C)(C)C)c1 | -4 | 12 | 9 | 0 | – | – | – | – | – | – | – | – |
| CC(C)(C)c1ccc(NC(=O)c2c(O)c(Cl)cc(Cl)c2Cl)cc1 | 23 | 27 | 28 | 34 | – | – | – | – | – | – | – | – |
